Laboratory results taken from ChEMBL document CHEMBL4813998, “Structural simplification of evodiamine: Discovery of novel tetrahydro-β-carboline derivatives as potent antitumor agents” (Bioorg Med Chem Lett, 2021).
The source made the active and inactive calls. No cut-off for these calls is given here.

Assays:
[1] = Antiproliferative activity against human HCT116 cells assessed as growth inhibition by CCK8 assay; assay type: functional, cell-based, Epithelial cell
[2] = Antiproliferative activity against human A549 cells assessed as growth inhibition by CCK8 assay; assay type: functional, cell-based, Epithelial cell
[3] = Antiproliferative activity against human MDA-MB-231 cells assessed as growth inhibition by CCK8 assay; assay type: functional, cell-based, Epithelial cell
[4] = target: T1, DNA topoisomerase 1 (Homo sapiens) (UniProt P11387); assay: Inhibition of TOP1 (unknown origin) assessed as decrease in relaxation of supercoiled DNA using supercoiled plasmid DNA at 500 uM relative to camptothecin
T1 sequence (whole entry): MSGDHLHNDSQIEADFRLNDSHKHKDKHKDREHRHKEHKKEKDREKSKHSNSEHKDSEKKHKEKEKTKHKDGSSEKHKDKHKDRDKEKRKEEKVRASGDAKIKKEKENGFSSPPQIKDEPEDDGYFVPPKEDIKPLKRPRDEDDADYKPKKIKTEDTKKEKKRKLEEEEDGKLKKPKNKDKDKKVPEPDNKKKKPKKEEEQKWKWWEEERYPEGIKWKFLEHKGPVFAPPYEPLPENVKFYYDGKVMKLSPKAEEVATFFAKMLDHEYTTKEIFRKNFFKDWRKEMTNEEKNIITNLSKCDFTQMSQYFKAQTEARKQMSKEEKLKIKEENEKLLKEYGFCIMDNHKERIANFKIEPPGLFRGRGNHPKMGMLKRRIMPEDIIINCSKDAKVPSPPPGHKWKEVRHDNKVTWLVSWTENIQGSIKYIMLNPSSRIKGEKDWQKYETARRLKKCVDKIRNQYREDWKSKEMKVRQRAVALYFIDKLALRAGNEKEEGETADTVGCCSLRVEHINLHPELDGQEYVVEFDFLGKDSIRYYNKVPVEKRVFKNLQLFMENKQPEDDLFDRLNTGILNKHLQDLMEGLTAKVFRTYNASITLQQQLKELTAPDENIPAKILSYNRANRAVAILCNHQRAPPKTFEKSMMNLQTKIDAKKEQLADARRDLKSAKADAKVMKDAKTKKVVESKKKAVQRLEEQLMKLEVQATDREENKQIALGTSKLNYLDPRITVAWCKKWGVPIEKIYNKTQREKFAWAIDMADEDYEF
Outline: (§1)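 Top1-mediated relaxation of supercoiled DNA was tested with compounds at 500 μM and 100 μM. Camptothecin served as the positive control.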

[5] = target: DNA topoisomerase 2-alpha (Homo sapiens) (UniProt P11388); assay: Inhibition of TOP2 (unknown origin) assessed as fractured DNA fragments using supercoiled plasmid DNA at 250 uM
Sequence of DNA topoisomerase 2-alpha (Homo sapiens) (P11388 whole entry, the tested form may be a part): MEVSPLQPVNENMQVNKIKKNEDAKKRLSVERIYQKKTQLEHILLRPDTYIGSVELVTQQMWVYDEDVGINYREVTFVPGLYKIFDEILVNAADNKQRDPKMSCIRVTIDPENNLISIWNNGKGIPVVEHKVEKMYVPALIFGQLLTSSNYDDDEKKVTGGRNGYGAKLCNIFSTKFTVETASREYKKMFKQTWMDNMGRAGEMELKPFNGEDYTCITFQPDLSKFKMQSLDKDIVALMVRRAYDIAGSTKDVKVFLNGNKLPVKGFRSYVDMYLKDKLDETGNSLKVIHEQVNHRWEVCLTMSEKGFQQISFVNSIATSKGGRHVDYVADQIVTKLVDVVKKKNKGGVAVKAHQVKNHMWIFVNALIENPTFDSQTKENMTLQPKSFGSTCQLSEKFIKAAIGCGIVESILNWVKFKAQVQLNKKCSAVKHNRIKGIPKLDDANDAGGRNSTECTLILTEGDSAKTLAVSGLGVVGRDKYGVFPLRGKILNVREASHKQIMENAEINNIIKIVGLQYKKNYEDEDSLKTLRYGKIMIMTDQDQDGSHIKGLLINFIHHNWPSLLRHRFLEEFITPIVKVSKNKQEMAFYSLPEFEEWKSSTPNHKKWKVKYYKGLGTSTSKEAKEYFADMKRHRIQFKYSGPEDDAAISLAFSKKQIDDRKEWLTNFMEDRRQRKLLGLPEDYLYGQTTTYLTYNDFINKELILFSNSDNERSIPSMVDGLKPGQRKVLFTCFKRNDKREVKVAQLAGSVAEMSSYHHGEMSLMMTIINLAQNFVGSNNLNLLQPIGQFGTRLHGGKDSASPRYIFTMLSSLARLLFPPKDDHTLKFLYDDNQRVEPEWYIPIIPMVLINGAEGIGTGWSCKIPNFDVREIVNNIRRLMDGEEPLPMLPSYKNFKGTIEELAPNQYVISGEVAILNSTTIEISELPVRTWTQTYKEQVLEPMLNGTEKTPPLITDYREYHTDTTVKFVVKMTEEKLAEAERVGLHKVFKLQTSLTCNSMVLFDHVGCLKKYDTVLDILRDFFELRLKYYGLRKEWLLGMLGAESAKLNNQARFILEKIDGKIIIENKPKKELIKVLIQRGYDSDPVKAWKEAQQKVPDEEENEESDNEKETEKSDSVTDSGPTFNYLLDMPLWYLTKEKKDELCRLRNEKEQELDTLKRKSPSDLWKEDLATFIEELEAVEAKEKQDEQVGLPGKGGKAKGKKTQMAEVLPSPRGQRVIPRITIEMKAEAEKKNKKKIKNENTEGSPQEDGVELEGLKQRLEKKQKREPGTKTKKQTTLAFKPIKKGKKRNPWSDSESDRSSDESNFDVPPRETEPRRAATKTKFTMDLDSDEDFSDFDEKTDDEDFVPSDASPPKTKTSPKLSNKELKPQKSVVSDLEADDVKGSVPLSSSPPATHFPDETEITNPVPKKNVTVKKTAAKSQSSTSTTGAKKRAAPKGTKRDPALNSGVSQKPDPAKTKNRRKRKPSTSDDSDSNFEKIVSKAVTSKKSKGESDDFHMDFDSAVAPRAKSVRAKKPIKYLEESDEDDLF
Outline: (§2)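 Purified Top2 was incubated with DNA and compounds at 250 μM and 100 μM. The read-out was the appearance of fractured DNA fragments, with etoposide as the positive control.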

[6] = target: DNA topoisomerase 2-alpha (Homo sapiens) (UniProt P11388); assay: Inhibition of TOP2 (unknown origin) assessed as fractured DNA fragments using supercoiled plasmid DNA at 100 uM relative to etoposide; outline: as §2
[7] = target: DNA topoisomerase 2-alpha (Homo sapiens) (UniProt P11388); assay: Inhibition of TOP2 (unknown origin) assessed as fractured DNA fragments using supercoiled plasmid DNA at 50 uM relative to etoposide
[8] = target: T1, DNA topoisomerase 1 (Homo sapiens); assay: Inhibition of TOP1 (unknown origin) assessed as decrease in relaxation of supercoiled DNA using supercoiled plasmid DNA at 100 uM relative to camptothecin; outline: as §1
HCT-116 [9] = assay: Induction of apoptosis in human HCT116 cells assessed as increase in bax protein expression at 0.03 to 1.5 uM after 24 hrs by Western blot analysis; assay type: functional, cell-based; details: dose 0.03-1.5 µM
Outline: (§3)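 HCT116 cells were exposed to various concentrations for 24 h. Lysates were then probed by western blot for caspase-9, caspase-3, Bcl-2, Bax and cytochrome C.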

HCT-116 [10] = assay: Induction of apoptosis in human HCT116 cells assessed as decrease in Bcl-2 protein expression at 0.03 to 1.5 uM after 24 hrs by Western blot analysis; assay type: functional, cell-based; details: dose 0.03-1.5 µM; outline: as §3
HCT-116 [11] = assay: Induction of apoptosis in human HCT116 cells assessed as increase in caspase-3 expression after 24 hrs by Western blot analysis; assay type: functional, cell-based; details: dose 0.03-1.5 µM; outline: as §3
HCT-116 [12] = assay: Induction of apoptosis in human HCT116 cells assessed as increase in caspase-9 expression after 24 hrs by Western blot analysis; assay type: functional, cell-based; details: dose 0.03-1.5 µM; outline: as §3
HCT-116 [13] = assay: Antitumor activity against human HCT116 cells xenografted in nude mice assessed as tumor growth inhibition at 50 mg/kg/day, ip administered bid for 21 days relative to control; assay type: functional, organism-based; details: time 21.0 day
Outline: (§4)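 HCT116 cells were inoculated into nude mice to form xenografts. Dosing was intraperitoneal at 50 mg/kg/day for 21 consecutive days. Evodiamine was given at the same dosage as the comparator. Tumor growth and body weight after implantation were tracked, and data are reported as mean ± SEM.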

Mus musculus = assay: Toxicity in nude mouse xenografted with human HCT116 cells assessed as body weight loss at 50 mg/kg/day, ip administered bid for 21 days; assay type: functional, organism-based; details: Epithelial cell, time 21.0 day; outline: as §4
HCT-116 [14] = assay: Induction of apoptosis in human HCT116 cells assessed as increase in cytochrome c expression after 24 hrs by Western blot analysis; assay type: functional, cell-based; details: dose 0.03-1.5 µM; outline: as §3

SMILES	IC50 ([1]; Homo sapiens, Epithelial cell)	IC50 ([2]; Homo sapiens, Epithelial cell)	IC50 ([3]; Homo sapiens, Epithelial cell)	other results
COc1ccc2[nH]c3c(c2c1)CCN(C(=O)c1ccccc1)C3c1cccc(Br)c1 (stereo unspecified)	3.24 µM	11.9 µM	40.8 µM	
COc1ccc2[nH]c3c(c2c1)CCN(C(=O)CCc1ccccc1F)C3c1ccccc1 (stereo unspecified)	7.76 µM	2.45 µM	0.27 µM	
COc1ccc2[nH]c3c(c2c1)CCN(C(=O)CCc1ccc(F)cc1)C3c1ccccc1 (stereo unspecified)	0.72 µM	3.8 µM	0.34 µM	inhibition [4]: Active; inhibition [5]: Active; inhibition [6]: Active; inhibition [7]: Active
COc1ccc2[nH]c3c(c2c1)CCN(C(=O)CCc1ccccc1)C3c1ccccc1 (stereo unspecified)	0.36 µM	7.91 µM	0.57 µM	inhibition [4]: Active; inhibition [8]: Active; inhibition [5]: Active; inhibition [6]: Active; inhibition [7]: Active
COc1ccc2[nH]c3c(c2c1)CCN(C(=O)c1ccccc1)C3c1ccc(F)c(F)c1 (stereo unspecified)	2.65 µM	30.2 µM	31 µM	
COc1ccc2[nH]c3c(c2c1)CCN(C(=O)CCc1ccccc1)C3c1ccc(Cl)c(Cl)c1 (single isomer, unassigned; (-))				IC50 ([1]; epithelial cell): 17.7 µM; IC50 ([2]; epithelial cell): 16.1 µM; IC50 ([3]; epithelial cell): > 50 µM
COc1cccc(C(=O)N2CCc3c([nH]c4ccc(OC)cc34)C2c2ccc(Cl)c(Cl)c2)c1 (stereo unspecified)	1.97 µM	13.6 µM	0.68 µM	
CC[C@@]1(O)C(=O)OCc2c1cc1n(c2=O)Cc2cc3ccccc3nc2-1 [CAMPTOTHECIN]	0.01 µM	0.045 µM	0.075 µM	
O=C(c1ccccc1)N1CCc2c([nH]c3ccccc23)C1c1ccccc1 (stereo unspecified)	57.9 µM	> 100 µM	51.2 µM	
COc1ccc2[nH]c3c(c2c1)CCN(C(=O)CCc1ccccc1)C3c1ccc(Cl)c(Cl)c1 (stereo in doubt; 45)				inhibition [4]: Active; inhibition [8]: Active; inhibition [5]: Active; inhibition [6]: Active; inhibition [7]: Active; Activity (HCT-116 [9]): Active; Activity (HCT-116 [10]): Active; Activity (HCT-116 [11]): Active; Activity (HCT-116 [12]): Active; Activity (HCT-116 [13]): Active; Activity (Mus musculus): Active; Activity (HCT-116 [14]): Dose-Dependent Effect
COc1ccc(C(=O)N2CCc3c([nH]c4ccc(OC)cc34)C2c2ccccc2)cc1 (stereo unspecified)	6.14 µM	11.8 µM	2.81 µM	
CN1c2ccccc2C(=O)N2CCc3c([nH]c4ccccc34)[C@H]21	19.6 µM	> 100 µM	49 µM	
COc1ccc2[nH]c3c(c2c1)CCN(C(=O)c1ccccc1)C3c1ccc(C)cc1 (stereo unspecified)	6.45 µM	17.4 µM	22.2 µM	
COc1ccc2[nH]c3c(c2c1)CCN(C(=O)c1ccc([N+](=O)[O-])cc1)C3c1ccccc1 (stereo unspecified)	58.1 µM	25.5 µM	6.18 µM	
COc1ccc2[nH]c3c(c2c1)CCN(C(=O)c1ccccc1)C3c1ccc(Br)cc1 (stereo unspecified)	3.62 µM	2.09 µM	18.8 µM	
O=C(c1cccc(F)c1)N1CCc2c([nH]c3ccccc23)C1c1ccccc1 (stereo unspecified)	32.5 µM	> 100 µM	57.6 µM	

SMILES	IC50 ([1]; Homo sapiens, Epithelial cell)	IC50 ([2]; Homo sapiens, Epithelial cell)	IC50 ([3]; Homo sapiens, Epithelial cell)	other results
COc1cccc(C(=O)N2CCc3c([nH]c4ccc(OC)cc34)C2c2ccccc2)c1 (stereo unspecified)	5.13 µM	12 µM	3.01 µM	
COc1ccc2[nH]c3c(c2c1)CCN(C(=O)c1cccc(F)c1)C3c1ccccc1 (stereo unspecified)	4.8 µM	9.27 µM	3.28 µM	
COc1ccc2[nH]c3c(c2c1)CCN(C(=O)c1ccc(Cl)cc1)C3c1ccccc1 (stereo unspecified)	5.56 µM	2.15 µM	1.11 µM	
O=C(c1ccccc1)N1CCc2c([nH]c3ccccc23)C1	21.4 µM	> 100 µM	45.4 µM	
COc1ccc2[nH]c3c(c2c1)CCN(C(=O)c1ccccc1)C3c1ccccc1Cl (stereo unspecified)	6.73 µM	27.2 µM	> 100 µM	
COc1ccc2[nH]c3c(c2c1)CCN(C(=O)CCc1ccccc1)C3c1ccc(Cl)c(Cl)c1 (single isomer, unassigned; (+))				IC50 ([1]; epithelial cell): 0.13 µM; IC50 ([2]; epithelial cell): 0.65 µM; IC50 ([3]; epithelial cell): 0.042 µM
O=C(c1ccccc1)N1CCc2c([nH]c3ccc(O)cc23)C1c1ccccc1 (stereo unspecified)	20.9 µM	19.3 µM	> 100 µM	
COc1ccc2[nH]c3c(c2c1)CCN(C(=O)c1ccc(F)cc1)C3c1ccc(Cl)c(Cl)c1 (stereo unspecified)	0.49 µM	14.1 µM	0.29 µM	inhibition [4]: Active; inhibition [8]: Active; inhibition [5]: Active; inhibition [6]: Active; inhibition [7]: Active
COc1ccc2[nH]c3c(c2c1)CCN(C(=O)c1ccccc1)C3c1ccccc1 (stereo unspecified)	2.53 µM	5.29 µM	1.48 µM	
COc1ccc2[nH]c3c(c2c1)CCN(C(=O)c1ccccc1F)C3c1ccccc1 (stereo unspecified)	6.18 µM	18.7 µM	62.4 µM	
COc1ccc2[nH]c3c(c2c1)CCN(C(=O)c1ccc(F)cc1)C3c1ccccc1 (stereo unspecified)	1.73 µM	12.7 µM	1.24 µM	
COc1ccc2[nH]c3c(c2c1)CCN(C(=O)c1ccccc1)C3c1ccc(Cl)c(Cl)c1 (stereo unspecified)	0.54 µM	1.66 µM	0.59 µM	inhibition [4]: Active; inhibition [8]: Active; inhibition [5]: Active; inhibition [6]: Active; inhibition [7]: Active
COc1ccc(C(=O)N2CCc3c([nH]c4ccc(OC)cc34)C2c2ccc(Cl)c(Cl)c2)cc1 (stereo unspecified)	4.28 µM	44.6 µM	1.08 µM	
CC(C)C1c2[nH]c3ccccc3c2CCN1C(=O)c1ccccc1 (stereo unspecified)	> 100 µM	> 100 µM	> 100 µM	
COc1cc([C@@H]2c3cc4c(cc3[C@@H](O[C@@H]3O[C@@H]5CO[C@@H](C)O[C@H]5[C@H](O)[C@H]3O)[C@H]3COC(=O)[C@H]23)OCO4)cc(OC)c1O				inhibition [5]: Active; inhibition [6]: Active; inhibition [7]: Active
